Measurements taken from ChEMBL document CHEMBL1250426, “Structure-activity relationship of brominated 3-alkyl-5-methylene-2(5H)-furanones and alkylmaleic anhydrides as inhibitors of Salmonella biofilm formation and quorum sensing regulated bioluminescence in Vibrio harveyi” (Bioorg Med Chem, 2010).
The source made the active and inactive calls. No cut-off for these calls is given here.

Columns and labels:
Vibrio harveyi [1] = assay: Antimicrobial activity against wild type Vibrio harveyi BB120; assay type: functional
Procedure, shortened: (§1)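 Overnight AB-medium culture, OD600 adjusted to 0.4, diluted 1:100 into Luria-Marine broth and added to twofold compound dilutions in LM broth, 200 µl per well. Incubated 5 h at 30 °C with aeration under breathable seal; growth read as OD600. GIC50 = concentration reducing OD600 by 50%, from gradients in 2–3 independent experiments, 2–3 repeats each; highest concentration tested 1000 µM.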

[2] = Inhibition of quorum sensing regulated bioluminescence in wild type Vibrio harveyi BB120 after 5 hrs by luminescence assay
Procedure, shortened: (§2)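 Twofold compound dilutions in LM broth; OD600-adjusted (0.4) AB-grown overnight culture diluted 1:100 in Luria-Marine broth, 200 µl per well. Incubated 5 h at 30 °C with aeration; luminescence imaged by CCD camera. IC50 = concentration inhibiting luminescence by 50%, fitted from gradients in 2–3 independent experiments (2–3 repeats each); top concentration 1000 µM.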

Salmonella typhimurium [3] = assay: Antimicrobial activity against Salmonella Typhimurium ATCC 14028 assessed as inhibition of biofilm formation after 48 hrs using crystal violet staining by microtiter plate assay; assay type: functional, organism-based, Salmonella enterica subsp. enterica serovar Typhimurium; conditions: Salmonella enterica, ATCC 14028, 48 h
Procedure, shortened: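 Peg-lid biofilm assay: overnight LB culture diluted 1:100 into TSB 1/20, ca. 1×10⁶ cells added to twofold compound dilutions, 200 µl total per well. Static incubation 48 h at 16 °C; lid moved to fresh medium with compound after 24 h. IC50 from concentration gradients, 2–3 independent experiments, 2–3 repeats each.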

Salmonella typhimurium [4] = assay: Antimicrobial activity against Salmonella Typhimurium ATCC 14028 assessed as effect on planktonic growth at 10 uM after 36 hrs by microtiter plate assay; assay type: functional, organism-based; conditions: Salmonella enterica subsp. enterica serovar Typhimurium
Procedure, shortened: (§3)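 Overnight LB culture diluted 1:200 in TSB 1/20; 300 µl per well; compound serial dilutions made in EtOH, 3 µl added per well in triplicate; solvent-only controls in three- or fourfold. Incubated at 16 °C for at least 36 h with continuous shaking in Bioscreen reader; OD600 read every 15 min; growth curves compared with untreated controls.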

Salmonella typhimurium [5] = assay: Antimicrobial activity against Salmonella Typhimurium ATCC 14028 assessed as effect on planktonic growth at 100 uM after 36 hrs by microtiter plate assay; assay type: functional, organism-based; conditions: Salmonella enterica subsp. enterica serovar Typhimurium; procedure, shortened: as §3
Salmonella typhimurium [6] = assay: Antimicrobial activity against Salmonella Typhimurium ATCC 14028 assessed as effect on planktonic growth at 1 uM after 36 hrs by microtiter plate assay; assay type: functional, organism-based; conditions: Salmonella enterica subsp. enterica serovar Typhimurium; procedure, shortened: as §3
Salmonella typhimurium [7] = assay: Antimicrobial activity against Salmonella Typhimurium ATCC 14028 assessed as effect on planktonic growth at 250 uM after 36 hrs by microtiter plate assay; assay type: functional, organism-based; conditions: Salmonella enterica subsp. enterica serovar Typhimurium; procedure, shortened: as §3
HeLa = assay: Cytotoxicity against human HeLa cells assessed as inhibition of cell proliferation after 4 days by coulter counter assay; assay type: cell-based; conditions: 96 h
Procedure, shortened: (§4)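 Cells suspended at 300,000–500,000 cells/mL; 100 µL added to equal volume of compound dilution in 96-well plates. Incubated at 37 °C for 2 days (L1210, FM3A), 3 days (CEM) or 4 days (HeLa, OST). Cell number counted by Coulter counter; IC50 = concentration inhibiting proliferation by 50%.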

L1210 = assay: Cytotoxicity against mouse L1210 cells assessed as inhibition of cell proliferation after 2 days by coulter counter assay; assay type: cell-based; conditions: L1210, 48 h; procedure, shortened: as §4
FM3A = assay: Cytotoxicity against mouse FM3A cells assessed as inhibition of cell proliferation after 2 days by coulter counter assay; assay type: cell-based; conditions: 48 h; procedure, shortened: as §4
Vibrio harveyi [8] = assay: Inhibition of quorum sensing regulated bioluminescence in Vibrio harveyi JAF553 luxU H58A linked to Kan mutant quorum sensing after 5 hrs by luminescence assay
Procedure, shortened: (§5)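 Twofold serial dilutions in Luria-Marine broth; overnight culture (grown in AB medium) adjusted to OD600 0.4, diluted 1:100 and added 1:1 to wells (200 µl total). Incubated 5 h at 30 °C with aeration under breathable seal. Luminescence read by CCD camera, OD600 also measured. Luminescence expressed as percentage of untreated control of the same strain.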

Vibrio harveyi [9] = assay: Inhibition of quorum sensing regulated bioluminescence in Vibrio harveyi JAF483 luxO D47A linked to Kan mutant quorum sensing after 5 hrs by luminescence assay; procedure, shortened: as §5
CCRF-CEM = assay: Cytotoxicity against human CEM cells assessed as inhibition of cell proliferation after 3 days by coulter counter assay; assay type: cell-based; conditions: 72 h; procedure, shortened: as §4
OST = assay: Cytotoxicity against human thymidine kinase deficient OST cells assessed as inhibition of cell proliferation after 4 days by coulter counter assay; assay type: cell-based; conditions: 96 h; procedure, shortened: as §4
Vibrio harveyi [10] = assay: Inhibition of quorum sensing regulated bioluminescence in Vibrio harveyi BNL258 harboring hfq::Tn5lacZ mutant quorum sensing after 5 hrs by luminescence assay; procedure, shortened: as §5
[11] = Inhibition of quorum sensing regulated bioluminescence in wild type Vibrio harveyi BB120 at 1000 uM after 5 hrs by luminescence assay; procedure, shortened: as §2
Vibrio harveyi [12] = assay: Antimicrobial activity against wild type Vibrio harveyi BB120 at 1000 uM; assay type: functional, organism-based; procedure, shortened: as §1

Row | Structure (SMILES) | IC50 [2] [µM] | GI50 (Vibrio harveyi [1]) [µM] | IC50 (Salmonella typhimurium [3]) [µM] | Activity (Salmonella typhimurium [4]) | Activity (Salmonella typhimurium [5]) | Activity (Salmonella typhimurium [6]) | Activity (Salmonella typhimurium [7]) | further results
1 | CCCCCCCCCCC1=C(Br)/C(=C/Br)OC1=O | 26.6 | > 300 | – | – | – | – | – | –
2 | C=C1OC(=O)C(CCCCCC)=C1Br | 1.36 | 36.3 | 19.4 | inactive | Active | – | Active | IC50 (HeLa): 48 µM; IC50 (L1210): 8.5 µM; IC50 (FM3A): 16 µM; Activity (Vibrio harveyi [8]): Active; Activity (Vibrio harveyi [9]): Active; IC50 (CCRF-CEM): 7.5 µM; IC50 (OST): 2 µM; Activity (Vibrio harveyi [10]): Active
3 | CC(Br)C1=C(Br)/C(=C/Br)OC1=O (stereo unspecified) | 6.34 | 16.1 | 4.5 | inactive | Active | inactive | Active | –
4 | CCCCCCC1=C/C(=C/Br)OC1=O | – | – | > 1000 | – | – | – | – | –
5 | CCCCCCC1=CC(=C(Br)Br)OC1=O | 84 | 197 | 160 | – | – | – | – | –
6 | CCCCCCC1=CC(=O)OC1=O | 97.8 | 640 | > 1000 | – | – | – | – | –
7 | CCCC(OC(C)=O)C1=C(Br)/C(=C/Br)OC1=O (stereo unspecified) | 50.1 | 147 | 132 | inactive | inactive | inactive | inactive | –
8 | CCCCCCCCCCCCC1=C(Br)/C(=C/Br)OC1=O | – | – | – | – | – | – | – | IC50 [11]: Not Active; GI50 (Vibrio harveyi [12]): inactive
9 | CC(=O)OC(C)C1=CC(=C(Br)Br)OC1=O (stereo unspecified) | – | – | 162 | inactive | inactive | inactive | inactive | –
10 | CCCCCCC1=C(Br)/C(=C/Br)OC1=O | 11.9 | 34 | 10.7 | inactive | inactive | – | Active | –
11 | CCCCC1=CC(=C(Br)Br)OC1=O | 18.9 | 141 | 148 | – | – | – | – | –
12 | CCCCCCC1=C(Br)C(=O)OC1=O [BROMOHEXYLMALEIC ANHYDRIDE] | 10.6 | 208 | 65.9 | – | inactive | – | inactive | IC50 (HeLa): 156 µM; IC50 (L1210): 208 µM; IC50 (FM3A): 243 µM; Activity (Vibrio harveyi [8]): Active; Activity (Vibrio harveyi [9]): Active; IC50 (CCRF-CEM): 90 µM; IC50 (OST): 43 µM; Activity (Vibrio harveyi [10]): Active
13 | CCC1=C(Br)/C(=C/Br)OC1=O | 9.27 | 10.8 | 17.9 | inactive | inactive | – | Active | IC50 (HeLa): 39 µM; IC50 (L1210): 284 µM; IC50 (FM3A): > 500 µM; IC50 (CCRF-CEM): 208 µM; IC50 (OST): 6.3 µM
14 | CCCCCC(Br)C1=C(Br)/C(=C/Br)OC1=O (stereo unspecified) | 5.21 | 7.27 | 3.23 | inactive | inactive | inactive | inactive | –
15 | CC(=O)OC(C)C1=C(Br)C(=C(Br)Br)OC1=O (stereo unspecified) | 6.31 | 25.4 | 7.29 | inactive | inactive | inactive | Active | –
16 | CCCCC1=C(Br)C(=C(Br)Br)OC1=O | 14.4 | 20.5 | – | – | – | – | – | –
17 | CCC1=CC(=C(Br)Br)OC1=O | 105 | 325 | 200 | inactive | inactive | – | inactive | –

More lines, in order of falling IC50 [2], values ahead:

Row | IC50 [2] [µM] | Structure (SMILES) | GI50 (Vibrio harveyi [1]) [µM] | IC50 (Salmonella typhimurium [3]) [µM] | Activity (Salmonella typhimurium [4]) | Activity (Salmonella typhimurium [5]) | Activity (Salmonella typhimurium [6]) | Activity (Salmonella typhimurium [7]) | further results
18 | 4.07 | O=C1C=C/C(=C/Br)O1 | 15.7 | – | – | – | – | – | –
19 | 3.41 | CCCCCCCCC1=C(Br)/C(=C/Br)OC1=O | 267 | – | – | – | – | – | –
20 | 2.88 | O=C1C=CC(=C(Br)Br)O1 | 25.5 | – | – | – | – | – | –
21 | 2.76 | CC(Br)C1=C(Br)C(=C(Br)Br)OC1=O (stereo unspecified) | 9.74 | 4.09 | inactive | inactive | inactive | inactive | –
22 | 2.71 | O=C1C=C(Br)/C(=C/Br)O1 | 3.16 | – | – | – | – | – | –
23 | 1.36 | CCCCC1=C(Br)/C(=C/Br)OC1=O | 65.3 | 23.1 | inactive | inactive | – | Active | –
24 | 1.18 | CCCC(Br)C1=C(Br)/C(=C/Br)OC1=O (stereo unspecified) | 4.04 | 5.71 | inactive | Active | inactive | Active | –
25 | 1.15 | CCC1=C(Br)C(=C(Br)Br)OC1=O | 2.26 | 57.5 | inactive | inactive | – | – | –
26 | 0.774 | CC(Br)C1=CC(=C(Br)Br)OC1=O (stereo unspecified) | 3.07 | 1.17 | Active | Active | inactive | Active | –
27 | 0.2 | CCCC(Br)C1=CC(=C(Br)Br)OC1=O (stereo unspecified) | 1.07 | 1.31 | inactive | Active | inactive | Active | –
